In assay [1] the test system is LRRK2 Ser910/Ser935 phosphorylation. In kind it is in vivo, mouse. Put shortly:
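Mice received the test compound intraperitoneally at 100, 50, 30 or 10 mg/kg. Brain, spleen and kidney were collected, and endogenous LRRK2 was resolved by SDS-PAGE. Blots were probed with phospho-specific antibodies to Ser910 and Ser935 and for total LRRK2, with quantitative analysis of the blots.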

Assay [2] deals with T1, GST-LRRKT[A2016T] (1,326–2,527) (Homo sapiens, UniProt Q5S007, A2016T).
T1 sequence (Q5S007 1326-2527 A2016T): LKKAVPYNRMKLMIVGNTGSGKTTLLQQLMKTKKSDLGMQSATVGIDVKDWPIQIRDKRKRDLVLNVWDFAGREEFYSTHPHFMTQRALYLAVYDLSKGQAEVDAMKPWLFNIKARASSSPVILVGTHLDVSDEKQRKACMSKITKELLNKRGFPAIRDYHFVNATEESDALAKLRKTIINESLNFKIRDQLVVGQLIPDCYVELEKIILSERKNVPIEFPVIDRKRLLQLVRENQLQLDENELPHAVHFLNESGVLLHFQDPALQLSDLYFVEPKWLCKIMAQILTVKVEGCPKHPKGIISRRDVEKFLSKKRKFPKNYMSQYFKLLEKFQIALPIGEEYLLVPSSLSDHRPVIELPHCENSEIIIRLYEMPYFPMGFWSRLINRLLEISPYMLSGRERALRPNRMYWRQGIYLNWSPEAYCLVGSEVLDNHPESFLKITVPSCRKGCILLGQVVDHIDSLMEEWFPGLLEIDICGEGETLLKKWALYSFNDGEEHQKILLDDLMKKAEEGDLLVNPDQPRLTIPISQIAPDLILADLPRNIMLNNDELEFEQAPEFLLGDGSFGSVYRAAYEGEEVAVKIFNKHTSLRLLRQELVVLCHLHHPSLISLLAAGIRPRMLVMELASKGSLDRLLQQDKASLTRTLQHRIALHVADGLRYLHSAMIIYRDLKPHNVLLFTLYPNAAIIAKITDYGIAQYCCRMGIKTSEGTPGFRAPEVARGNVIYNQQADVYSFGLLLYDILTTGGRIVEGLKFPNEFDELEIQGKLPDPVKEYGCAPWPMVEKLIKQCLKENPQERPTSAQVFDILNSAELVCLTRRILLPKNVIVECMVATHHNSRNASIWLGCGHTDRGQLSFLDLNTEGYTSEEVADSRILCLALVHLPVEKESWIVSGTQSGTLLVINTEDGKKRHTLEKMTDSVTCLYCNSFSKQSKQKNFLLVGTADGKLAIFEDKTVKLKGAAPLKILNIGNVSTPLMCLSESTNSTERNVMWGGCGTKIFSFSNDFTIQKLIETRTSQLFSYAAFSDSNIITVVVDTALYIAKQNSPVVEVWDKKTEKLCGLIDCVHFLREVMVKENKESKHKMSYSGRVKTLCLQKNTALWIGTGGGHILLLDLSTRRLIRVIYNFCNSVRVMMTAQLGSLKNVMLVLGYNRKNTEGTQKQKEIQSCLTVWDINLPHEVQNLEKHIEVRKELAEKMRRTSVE
The assay is described as follows: Biochemical inhibition of GST-LRRK2[A2016T]. Particulars: 20 µM Nictide, 100 µM ATP.

Assay [3] has as its system panel of 451 kinases. The assay is described as follows: KinomeScan analysis. In kind it is binding. Particulars: 1 µM.
Assay [4] concerns GFP-LRRK2[A2016T] in HEK293 cells. The assay is described as follows: Ser910/Ser935 phosphorylation in HEK293 cells, GFP-LRRK2[A2016T]. The format is cell-based. As to conditions: 90 min. In outline:
(§1)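 HEK293 cells stably expressing the GFP-tagged LRRK2 mutant were treated with DMSO or increasing concentrations of test compound for 90 min. A reference LRRK2 inhibitor at 1 μM served as control. Cell lysates were immunoblotted for LRRK2 phospho-Ser910, phospho-Ser935 and total LRRK2.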

Assay [5] deals with T2, TBK1 (Mus musculus, UniProt Q9WUN2).
T2 sequence (Q9WUN2 1-729): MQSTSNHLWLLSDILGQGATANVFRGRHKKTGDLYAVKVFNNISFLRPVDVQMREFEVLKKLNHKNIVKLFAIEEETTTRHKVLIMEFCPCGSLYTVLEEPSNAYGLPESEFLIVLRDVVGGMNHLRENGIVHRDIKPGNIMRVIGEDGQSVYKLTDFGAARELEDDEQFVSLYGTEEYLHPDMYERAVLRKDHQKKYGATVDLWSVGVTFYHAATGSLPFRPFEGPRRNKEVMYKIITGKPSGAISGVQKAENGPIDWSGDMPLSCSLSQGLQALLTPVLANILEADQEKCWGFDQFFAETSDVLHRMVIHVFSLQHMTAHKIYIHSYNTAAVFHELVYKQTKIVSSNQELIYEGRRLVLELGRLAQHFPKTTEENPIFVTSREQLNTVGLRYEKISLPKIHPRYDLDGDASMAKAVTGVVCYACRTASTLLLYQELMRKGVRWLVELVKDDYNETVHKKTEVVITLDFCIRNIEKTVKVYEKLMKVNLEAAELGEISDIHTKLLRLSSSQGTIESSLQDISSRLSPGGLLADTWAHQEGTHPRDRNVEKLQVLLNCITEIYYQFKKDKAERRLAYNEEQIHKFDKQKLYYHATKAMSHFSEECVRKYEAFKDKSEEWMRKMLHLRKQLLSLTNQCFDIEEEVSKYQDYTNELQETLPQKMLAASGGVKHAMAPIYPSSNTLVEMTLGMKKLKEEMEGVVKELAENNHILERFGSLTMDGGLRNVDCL
The assay can be described thus: KiNativ chemical proteomics of tissues from treated animals, TBK1. In kind it is in vivo. Particulars: read-out: TBK1 inhibition (KiNativ).

In assay [6] the target is LRRK2 (Mus musculus, UniProt Q5S006). The assay is described as follows: KiNativ chemical proteomics of tissues from treated animals, LRRK2. In kind it is in vivo. Particulars: for LRRK2 target engagement (KiNativ): spleen.
LRRK2, sequence (Q5S006 whole entry): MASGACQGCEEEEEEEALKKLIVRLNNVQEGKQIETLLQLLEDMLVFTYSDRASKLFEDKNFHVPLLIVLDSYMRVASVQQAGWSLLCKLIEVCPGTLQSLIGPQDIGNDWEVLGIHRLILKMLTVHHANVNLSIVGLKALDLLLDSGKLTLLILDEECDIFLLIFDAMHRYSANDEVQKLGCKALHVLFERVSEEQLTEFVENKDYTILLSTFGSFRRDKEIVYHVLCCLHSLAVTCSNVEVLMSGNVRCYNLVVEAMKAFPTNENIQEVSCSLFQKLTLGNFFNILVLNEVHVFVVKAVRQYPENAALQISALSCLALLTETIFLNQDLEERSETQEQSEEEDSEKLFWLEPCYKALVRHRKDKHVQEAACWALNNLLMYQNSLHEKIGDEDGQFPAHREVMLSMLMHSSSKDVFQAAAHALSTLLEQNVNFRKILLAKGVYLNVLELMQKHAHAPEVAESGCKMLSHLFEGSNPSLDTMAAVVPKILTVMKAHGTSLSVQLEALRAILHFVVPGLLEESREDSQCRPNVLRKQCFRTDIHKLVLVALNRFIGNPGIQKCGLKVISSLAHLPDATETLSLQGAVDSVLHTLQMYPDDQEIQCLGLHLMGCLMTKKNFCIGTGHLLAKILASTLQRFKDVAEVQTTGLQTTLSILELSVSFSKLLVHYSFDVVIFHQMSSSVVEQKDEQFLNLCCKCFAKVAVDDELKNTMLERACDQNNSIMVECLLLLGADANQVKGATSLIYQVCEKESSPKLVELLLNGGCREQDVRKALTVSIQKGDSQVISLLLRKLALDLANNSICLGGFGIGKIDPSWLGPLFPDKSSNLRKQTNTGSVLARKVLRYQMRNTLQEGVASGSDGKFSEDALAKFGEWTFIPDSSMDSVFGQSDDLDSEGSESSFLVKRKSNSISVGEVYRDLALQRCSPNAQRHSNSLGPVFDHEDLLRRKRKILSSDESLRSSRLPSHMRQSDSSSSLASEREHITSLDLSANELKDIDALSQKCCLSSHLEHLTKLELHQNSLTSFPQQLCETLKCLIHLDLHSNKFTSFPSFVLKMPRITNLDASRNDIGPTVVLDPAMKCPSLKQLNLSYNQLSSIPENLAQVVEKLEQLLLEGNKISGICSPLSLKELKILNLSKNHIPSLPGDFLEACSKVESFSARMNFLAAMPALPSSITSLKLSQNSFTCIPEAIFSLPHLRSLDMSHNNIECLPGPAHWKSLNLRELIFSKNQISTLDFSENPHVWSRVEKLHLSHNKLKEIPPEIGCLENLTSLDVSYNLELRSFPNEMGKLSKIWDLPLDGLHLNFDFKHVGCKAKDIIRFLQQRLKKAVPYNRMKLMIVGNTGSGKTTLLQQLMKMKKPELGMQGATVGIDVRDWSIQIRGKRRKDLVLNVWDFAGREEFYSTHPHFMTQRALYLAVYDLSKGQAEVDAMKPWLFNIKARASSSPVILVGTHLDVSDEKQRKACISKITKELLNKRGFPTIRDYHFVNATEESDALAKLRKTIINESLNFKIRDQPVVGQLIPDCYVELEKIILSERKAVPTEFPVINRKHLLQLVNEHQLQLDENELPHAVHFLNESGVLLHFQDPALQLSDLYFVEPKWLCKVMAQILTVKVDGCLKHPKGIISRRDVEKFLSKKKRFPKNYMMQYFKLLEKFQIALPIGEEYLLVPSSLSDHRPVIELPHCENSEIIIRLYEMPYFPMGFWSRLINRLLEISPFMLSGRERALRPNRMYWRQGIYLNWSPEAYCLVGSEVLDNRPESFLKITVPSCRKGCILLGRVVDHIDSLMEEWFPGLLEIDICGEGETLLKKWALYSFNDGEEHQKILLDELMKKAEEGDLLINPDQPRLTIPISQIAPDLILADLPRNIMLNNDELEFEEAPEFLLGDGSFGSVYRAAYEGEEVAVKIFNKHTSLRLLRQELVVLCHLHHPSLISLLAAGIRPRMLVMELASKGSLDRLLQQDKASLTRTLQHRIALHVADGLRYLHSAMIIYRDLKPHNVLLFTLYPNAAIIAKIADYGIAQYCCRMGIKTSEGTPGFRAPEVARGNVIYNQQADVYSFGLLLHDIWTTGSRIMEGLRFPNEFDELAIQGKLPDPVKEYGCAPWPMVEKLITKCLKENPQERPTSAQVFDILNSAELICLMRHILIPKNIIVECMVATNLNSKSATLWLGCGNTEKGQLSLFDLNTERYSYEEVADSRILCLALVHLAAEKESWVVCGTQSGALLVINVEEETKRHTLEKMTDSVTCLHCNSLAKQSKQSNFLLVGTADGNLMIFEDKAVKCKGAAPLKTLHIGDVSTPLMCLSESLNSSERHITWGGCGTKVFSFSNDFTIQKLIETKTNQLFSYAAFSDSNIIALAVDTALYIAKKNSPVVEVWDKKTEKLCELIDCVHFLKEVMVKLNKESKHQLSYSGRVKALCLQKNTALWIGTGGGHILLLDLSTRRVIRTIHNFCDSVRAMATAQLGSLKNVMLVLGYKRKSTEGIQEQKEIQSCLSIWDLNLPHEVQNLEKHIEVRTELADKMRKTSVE
For assay [7], the system named is GFP-LRRK2[G2019S+A2016T] in HEK293 cells. The assay can be described thus: Ser910/Ser935 phosphorylation in HEK293 cells, GFP-LRRK2[G2019S+A2016T]. In kind it is cell-based. Particulars: 90 min. In outline:
as §1

For assay [8], the system named is JNK1/2/3. The assay can be described thus: KiNativ chemical proteomics of tissues from treated animals, JNK1/2/3. The format is in vivo, mouse.
Assay [9] relates to >150 protein and lipid kinases. The assay can be described thus: KiNativ chemical proteomics, other kinases of the panel. As to conditions: any dose (3–100 mg/kg). In kind it is in vivo, mouse.
Assay [10] has as its system LRRK2 Ser910/Ser935 phosphorylation. Particulars: intraperitoneal doses of up to 100 mg/Kg; cited from earlier work.

Structures are written as SMILES. Like-named read-outs stand apart in the source and are kept apart here.

The term inhibition denotes how much of the control response was suppressed. In the case of `CNc1nc(Nc2ccc(C(=O)N3CCOCC3)cc2OC)ncc1Cl` [Compound 4], in assay [1] (mouse brain, intraperitoneal delivery), the “lowest dose inhibiting Ser910 and Ser935 phosphorylation in mouse brain” value was 50 mg/kg. Besides, the “inhibition of LRRK2 Ser910/Ser935 phosphorylation in brain” value is “partial inhibition” in [1] (mouse, intraperitoneal 10 mg/kg) and “partial inhibition” in assay [1] (mouse, intraperitoneal 30 mg/kg). Further, the “inhibition of LRRK2 Ser910/Ser935 phosphorylation in tissues” value in [1] (mouse, intraperitoneal 50 mg/kg, all tissues) is given as “near complete inhibition”. In assay [1] (mouse, intraperitoneal 100 mg/kg, kidney, spleen and brain), the “dephosphorylation of Ser910 and Ser935 of LRRK2 in tissues” value was “near complete dephosphorylation”. Besides, in [2], the “effect of the A2016T mutation on inhibition” value is on record as “maintains inhibition of the A2016T mutation”. For the same compound, the “interactions detected in KinomeScan” value in [3] is reported as “no interactions detected with kinases other than G2019S LRRK2 with the exception of one mutant form of c-Kit (L576P)”. In addition, the “concentration inducing dephosphorylation of Ser910 and Ser935” value in [4] and in [7] was 1 to 3 µM in each case. Moreover, the inhibition at 50 mg/kg in [5] was in the range of 35 to 40%. Also, the inhibition at 100 mg/kg in assay [5] was 35 to 40%. Moreover, the “LRRK2 target engagement (KiNativ)” value in [6] (10 mg/kg) is given as 80–90%; in assay [6] (30–100 mg/kg) it was “greater than 90%”. Further, the “JNK1/2/3 inhibition (KiNativ)” value in assay [8] (50 mg/kg) and in [8] (100 mg/kg) was 35–40% in each case. Besides, the “inhibition of kinases other than LRRK2 (KiNativ)” value in assay [9] is recorded as not above 50%.
Take `COc1cc(N2CCC(N3CCN(C)CC3)CC2)ccc1Nc1ncc(Cl)c(Nc2ccccc2S(=O)(=O)C(C)C)n1` [TAE684]: in assay [10], the “inhibition of phosphorylation of Ser910 and Ser935 of LRRK2 in mouse brain” value (shortened to “inhibition of phosphorylation … in mouse brain”) is reported as “none of these compounds are capable of effectively inhibiting”.
With `COc1cc(N2CCOCC2)ccc1Nc1ncc(F)c(Nc2ccccc2NS(C)(=O)=O)n1` [CZC-25146], the “inhibition of phosphorylation … in mouse brain” value in [10] was “none of these compounds are capable of effectively inhibiting”.
As to `COc1cc(C(=O)N2CCC(N3CCN(C)CC3)CC2)ccc1Nc1ncc2c(n1)N(C)c1ccccc1C(=O)N2C` [LRRK2-IN-1, reference compound], the “effect of the A2016T mutation on inhibition” value in assay [2] is reported as “dramatic resistance”. Also, in [10], the “inhibition of phosphorylation … in mouse brain” value is listed as “none of these compounds are capable of effectively inhibiting”. The “LRRK2 inhibition (KiNativ)” value in [6] (brain, 100 mg/kg) was “no LRRK2 inhibition”.

The values above are taken from article PMC3467149 (ACS medicinal chemistry letters, 2012).
